# Measurements from article PMC6534466 (European journal of pharmacology, 2019).
# Like-named read-outs stand apart in the source and are kept apart here.
# Experiments:
# Jurkat cells = test: Jurkat cell proliferation; assay type: cell-based, human; details: 72 h; for Cell proliferation inhibition: Jurkat cells, relative to DMSO
# Summary of the method: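 Jurkat cells (T-lymphoblastic leukaemia, endogenous CB2) at passage 4–12 were grown in RPMI 1640 with 10% FBS and 1% antibiotic-antimycotic at 37°C and 5% CO2. Cells were plated at 10^5 cells/ml and given test compound in RPMI (DMSO vehicle) for 70 h. CellTiter 96 AQueous One was then added for 2 h and A490 read. Percent inhibition was taken relative to DMSO. Triplicate; mean ± S.E.M.; one-way ANOVA with Tukey.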
# [1] = tested on: ERK1/2 phosphorylation (cannabinoid CB2 receptor-induced); test: ERK1/2 phosphorylation immunoblot in CB2-transfected HEK293 cells; assay type: cell-based; details: 1.0 μM compound, 5 min; for ERK1/2 phosphorylation in the presence of PTX: 10 ng/ml PTX pretreatment 16 h; for ERK1/2 phosphorylation, fold increase above vehicle: without PTX
# Summary of the method: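 HEK293 cells were transfected with CB2 DNA by Lipofectamine 2000, then pretreated 24 h later in DMEM with or without 10 ng/ml pertussis toxin for 16 h. They were exposed 5 min at 37°C to 1.0 µM test compound; vehicle was DMSO on CB2-transfected cells. Lysates were immunoblotted for phospho-p44/42 and phospho-MEK with chemiluminescent detection. Statistics: one-way ANOVA with Tukey test.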
# cannabinoid CB1 receptor = cannabinoid CB1 receptor (Homo sapiens, UniProt P21554); details: read-out: Ki, cannabinoid CB1 receptor, ref Huffman et al., cited from earlier work
# cannabinoid CB2 receptor [2] = target: T1, cannabinoid CB2 receptor (Homo sapiens, UniProt P34972); details: read-out: Ki, cannabinoid CB2 receptor, ref Huffman et al., cited from earlier work
# cannabinoid CB2 receptor [3] = target: T1, cannabinoid CB2 receptor; details: read-out: EC50, cAMP accumulation screen; prior screen; ref Ogawa et al., 2017; cited from earlier work
# cannabinoid CB2 receptor [4] = target: T1, cannabinoid CB2 receptor; test: [35S]GTPγS binding stimulation; assay type: biochemical
# cannabinoid CB2 receptor [5] = target: T1, cannabinoid CB2 receptor; test: Radioligand competition binding with [3H]CP55,940, CB2
# [6] = Homo sapiens, Jurkat, read-out: Cell proliferation inhibition
# T1 sequence (P34972 whole entry): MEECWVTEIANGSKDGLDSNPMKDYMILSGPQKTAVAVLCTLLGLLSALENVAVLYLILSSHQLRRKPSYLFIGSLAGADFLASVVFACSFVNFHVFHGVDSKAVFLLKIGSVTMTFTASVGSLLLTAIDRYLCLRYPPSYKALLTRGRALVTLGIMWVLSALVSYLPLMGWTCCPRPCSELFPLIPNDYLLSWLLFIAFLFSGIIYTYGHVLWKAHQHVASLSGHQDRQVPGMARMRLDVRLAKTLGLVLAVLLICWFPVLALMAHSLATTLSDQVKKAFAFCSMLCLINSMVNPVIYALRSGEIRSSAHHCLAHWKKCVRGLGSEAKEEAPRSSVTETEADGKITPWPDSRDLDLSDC
# cannabinoid CB1 receptor, sequence (P21554 whole entry): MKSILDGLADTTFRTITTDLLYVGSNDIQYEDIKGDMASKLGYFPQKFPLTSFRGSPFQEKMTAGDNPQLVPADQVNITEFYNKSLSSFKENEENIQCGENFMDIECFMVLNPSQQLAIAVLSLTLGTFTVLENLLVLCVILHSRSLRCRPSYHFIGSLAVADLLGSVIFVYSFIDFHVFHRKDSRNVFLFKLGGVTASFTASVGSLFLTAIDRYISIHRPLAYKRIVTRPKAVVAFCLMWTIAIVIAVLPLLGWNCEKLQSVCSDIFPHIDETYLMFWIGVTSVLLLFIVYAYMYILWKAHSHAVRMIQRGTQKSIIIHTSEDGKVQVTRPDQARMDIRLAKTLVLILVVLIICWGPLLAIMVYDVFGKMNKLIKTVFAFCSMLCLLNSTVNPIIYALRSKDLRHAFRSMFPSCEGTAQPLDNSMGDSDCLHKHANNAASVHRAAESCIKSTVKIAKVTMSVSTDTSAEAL
Compound,ERK1/2 phosphorylation in the presence of PTX [1],"ERK1/2 phosphorylation, fold increase above vehicle [1]",EC50 (cannabinoid CB2 receptor [3]) [nM],EC50 (cannabinoid CB2 receptor [4]) [nM],Ki (cannabinoid CB2 receptor [5]) [nM],further results
"CCCCCCC(C)(C)c1ccc([C@@H]2C[C@H](O)CC[C@H]2CCCO)c(O)c1 [CP55,940, reference compound]",,,,,,Cell proliferation inhibition (Jurkat cells; 0.1 μM): 7±3%; Cell proliferation inhibition (Jurkat cells; 10 μM): 26±8%
"CCOC(=O)c1ccccc1NC(=O)CN(c1cccc(C)c1C)S(=O)(=O)c1ccccc1 [ABK5, ethyl 2-(2-(N-(2,3-dimethylphenyl)phenylsulfonamido)acetamido)benzoate]",prevented by the addition of PTX,induce ERK1/2 phosphorylation,,,,inhibition at 0.1 µM (Jurkat cells; [6]): 15 ± 2%; inhibition at 10 µM (Jurkat cells; [6]): 20 ± 1%
CCCC(C)(C)c1ccc2c(c1)OC(C)(C)[C@@H]1CC=C(C)C[C@@H]21 [JWH-133],,,,,,Ki (cannabinoid CB1 receptor; 1999): 677 nM; Ki (cannabinoid CB2 receptor [2]; 1999): 3.4 nM
"COC(=O)c1ccccc1NC(=O)CN(c1ccccc1OC)S(=O)(=O)c1ccc(C)cc1 [ABK6, benzoic acid, 2-[[2-[(2-methoxyphenyl)[(4-methylphenyl)sulfonyl]amino]acetyl]amino]-, methyl ester]",prevented by the addition of PTX,induce ERK1/2 phosphorylation,2,13 ± 4,102 ± 7,
CCCCCCC(C)(C)c1ccc2c(c1)OC(C)(C)[C@@H]1CC=C(CO)C[C@@H]21 [JWH-051],,,,,,Ki (cannabinoid CB1 receptor; 1996): 1.2 nM; Ki (cannabinoid CB2 receptor [2]; 1996): 0.032 nM
"CCC(C(=O)Nc1sc2c(c1C(N)=O)CCCCCC2)c1ccccc1 (centres unmarked) [ABK7, 2-(2-phenylbutanamido)-4,5,6,7,8,9-hexahydrocycloocta[b]thiophene-3-carboxamide]",prevented by the addition of PTX,induce ERK1/2 phosphorylation,32,31 ± 14,317 ± 117,
